Data on eleven compounds can be found in ChEMBL document CHEMBL1144894, “Synthesis of 1-boraadamantaneamine derivatives with selective astrocyte vs C6 glioma antiproliferative activity. A novel class of anti-hepatitis C agents with potential to bind CD81” (2003).

SMILES strings stand for the structures.

Experiment [1] in a line: Antiproliferative effect was determined on CD81 enriched cell lines for binding and activation of the CD81 receptor. Type of experiment: functional, Rattus norvegicus. In outline:
(§1)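 Primary rat pup astrocytes (CD81-enriched, 4-8 days postpartum) and C6 glioma (CD81-deficient) were run in parallel, seeded at 3 × 10³ and 10³ cells/well. Compounds at 0.1-10 µM were given in 2% FCS-BME (0.05% DMSO final) for 4 days at 37 °C, 5% CO₂. Cells were formaldehyde-fixed and cresyl violet-stained (pH 3.7), with A560 read-out. % survival is relative to untreated wells, from 3 experiments × 4 wells.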

Experiment [2] in a line: Nonspecific cytotoxicity at the specified concentration. Format: functional.
The next experiment is filed under the species Rattus norvegicus. Kind of experiment: Concentration showing a non-astrocyte selective antiproliferative effect was determined. Type of experiment: functional. An outline of the steps:
as §1

Experiment [3] in a line: Tested for greatest astrocyte-selective antiproliferative character at concentration of 5 uM. Format: functional. An outline of the steps: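 Rat pup primary astrocytes (CD81-enriched, 4-8 days postpartum) and C6 glioma cells run in parallel, seeded at 3 × 10³ and 10³ per well. Incubated with compound for 4 days at 37 °C, 5% CO₂, final DMSO 0.05%. Fixed in formaldehyde, stained with cresyl violet, dye eluted in acetic acid, A560 read. % survival = treated/untreated ×100. Three experiments, four wells each.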

In experiment [1], `COC(=O)[C@H](CC(C)C)[NH2+][B-]12CC3CC(CC(C3)C1)C2` showed an Antiproliferative effect of 10 µM. Moreover, the Cytotoxicity in experiment [2] is greater than 10 µM.

Take `COC(=O)[C@H](Cc1ccccc1)NC(=O)C12CC3CC(CC(C3)C1)C2`: the Antiproliferative effect in experiment [1] came out at 10 µM. The Cytotoxicity in experiment [2] is greater than 10 µM. In the experiment filed under Rattus norvegicus, `O=C(NC12CC3CC(CC(C3)C1)C2)C12CC3CC(CC(C3)C1)C2` returned a Concentration of 10 µM. `OCC[NH2+][B-]12CC3CC(CC(C3)C1)C2` had an Antiproliferative effect in experiment [1] of 10 µM. The same compound came in with a Cytotoxicity in experiment [2] greater than 10 µM. `C1C2CC3CC1CC(NC14CC5CC(CC(C5)C1)C4)(C2)C3` yielded a Concentration in the experiment listed under Rattus norvegicus of 10 µM.

In turn, `CC(C)C[C@H](NC(=O)C12CC3CC(CC(C3)C1)C2)C(=O)O` came in with an Antiproliferative effect in experiment [1] of 10 µM. This compound also came in with a Cytotoxicity in experiment [2] greater than 10 µM. In experiment [3], `O=C(O)[C@H](Cc1ccccc1)NC(=O)C12CC3CC(CC(C3)C1)C2` showed a Cell survival of 82%. Further, in experiment [1], the Antiproliferative effect came to 10 µM. The compound further gave a Cytotoxicity in experiment [2] greater than 10 µM.

In the experiment filed under Rattus norvegicus, `C1C2CC3CC1C[B-]([NH2+]C14CC5CC(CC(C5)C1)C4)(C2)C3` displayed a Concentration of 10 µM. Same read-out and setting: then `COC(=O)[C@H](CC(C)C)NC(=O)C12CC3CC(CC(C3)C1)C2`, with 10 µM.

In the case of `COC(=O)[C@H](Cc1ccccc1)[NH2+][B-]12CC3CC(CC(C3)C1)C2`, in experiment [1], the Antiproliferative effect stood at 10 µM. In experiment [2], the Cytotoxicity was greater than 10 µM.

In the experiment filed under Rattus norvegicus, `COC(=O)[C@H](CS)[NH2+][B-]12CC3CC(CC(C3)C1)C2` gave a Concentration of 10 µM.
